Assay outcomes: PubChem BioAssay, several laboratories
PLCg1 inh – PLC-gamma1 (human) inhibition, primary screen; P19174; purified PLC-gamma1, fluorogenic substrate, fluorescence; inhibition, % at 12.2 µM; 370,000 compounds, 0.84% hits; in the data active means inhibition above about 9.5%
Target sequence (P19174 whole entry, looked up): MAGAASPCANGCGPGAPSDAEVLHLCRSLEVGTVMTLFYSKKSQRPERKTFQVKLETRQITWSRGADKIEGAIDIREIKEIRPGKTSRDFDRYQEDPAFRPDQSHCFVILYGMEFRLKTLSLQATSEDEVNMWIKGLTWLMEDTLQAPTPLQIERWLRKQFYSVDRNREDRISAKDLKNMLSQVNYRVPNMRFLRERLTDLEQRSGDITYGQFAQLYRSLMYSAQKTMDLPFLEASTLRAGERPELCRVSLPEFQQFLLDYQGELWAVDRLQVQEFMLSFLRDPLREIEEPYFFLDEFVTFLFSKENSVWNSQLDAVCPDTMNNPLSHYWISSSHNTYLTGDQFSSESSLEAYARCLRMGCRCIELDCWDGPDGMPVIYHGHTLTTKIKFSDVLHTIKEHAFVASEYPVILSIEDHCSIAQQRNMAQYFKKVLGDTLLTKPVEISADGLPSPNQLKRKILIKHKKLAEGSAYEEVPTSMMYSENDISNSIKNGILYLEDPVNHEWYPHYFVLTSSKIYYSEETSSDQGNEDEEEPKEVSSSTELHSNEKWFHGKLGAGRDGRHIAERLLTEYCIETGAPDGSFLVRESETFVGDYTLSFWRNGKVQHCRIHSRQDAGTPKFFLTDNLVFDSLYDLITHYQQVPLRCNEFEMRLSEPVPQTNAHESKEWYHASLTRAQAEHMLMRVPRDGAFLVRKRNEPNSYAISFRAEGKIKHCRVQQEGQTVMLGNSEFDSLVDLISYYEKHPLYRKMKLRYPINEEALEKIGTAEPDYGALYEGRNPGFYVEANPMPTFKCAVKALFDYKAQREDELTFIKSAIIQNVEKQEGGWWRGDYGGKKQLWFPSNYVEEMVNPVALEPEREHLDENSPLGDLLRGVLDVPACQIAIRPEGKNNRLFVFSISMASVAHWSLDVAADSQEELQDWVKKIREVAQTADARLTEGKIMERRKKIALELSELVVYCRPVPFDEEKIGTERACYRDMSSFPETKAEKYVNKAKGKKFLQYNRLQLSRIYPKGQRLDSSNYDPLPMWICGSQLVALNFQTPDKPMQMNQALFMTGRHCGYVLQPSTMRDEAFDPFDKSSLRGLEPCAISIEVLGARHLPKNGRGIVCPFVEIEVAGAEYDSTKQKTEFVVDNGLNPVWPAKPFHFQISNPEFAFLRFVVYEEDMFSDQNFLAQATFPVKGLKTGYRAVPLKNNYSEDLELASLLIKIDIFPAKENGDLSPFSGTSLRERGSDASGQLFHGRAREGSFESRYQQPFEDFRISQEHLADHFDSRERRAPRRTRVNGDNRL
VIM-2 inh – blocks Pseudomonas aeruginosa VIM-2 metallo-beta-lactamase; purified VIM-2, nitrocefin hydrolysis, epi-absorbance fluorescence; inhibition, % at 5.6 µM; 290,000 compounds, 0.89% hits;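 active means inhibition above the mean of all tested compounds plus 3 SD, cutoff set per screening run, cut at about 7.5% in these data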;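 further: red hydrolysis product quenches plate fluorescence so inhibitors raise well fluorescence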
PLCb3 inh – PLC-beta3 (human) inhibition, primary screen. Q01970. Purified PLC-beta3, fluorogenic substrate, fluorescence. inhibition, % at 12.2 µM. 370,000 compounds, 0.18% hits. AID 720704; in the data active means inhibition above about 11%
IMP-1 inhibitor – blocks Pseudomonas aeruginosa IMP-1 metallo-beta-lactamase. purified IMP-1, nitrocefin hydrolysis, epi-absorbance fluorescence. inhibition, % at 5.6 µM. 290,000 compounds, 0.45% hits. AID 1556;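 active means inhibition above the mean plus 3 SD of all compounds in the same screening run, cut at about 4.5% in these data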
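System: purified recombinant IMP-1 beta-lactamase. Medium: Zinc- and detergent-supplemented HEPES buffer, pH 7.1. Compound: one 5.6 µM dose […]. Schedule: 15 min preincubation plus 25 min reaction at 25 °C. Technique: Epi-absorbance fluorescence, 480 nm excitation, 530 nm emission.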
PvdQ acylase – P. aeruginosa PvdQ acylase inhibition; AID 488965; purified PvdQ acylase, fluorescence plate reader; inhibition, % at 10 µM; 340,000 compounds, 0.063% hits; in the data active means inhibition above about 30%, passing the limit was not always enough
Each line names hits and unclear results; the compound was inactive in the other large screens. Shown are actives, neighbours in structure and some others; about 2% of the full set was active somewhere.

CCCN(CCC)CCNC(=O)c1cc2c(=O)n(C)c3ccccc3c2n1C	VIM-2 inh 22
COCC(=O)OCC(=O)N1N=C(c2ccc(Cl)cc2)CC1c1ccco1 (centres undefined)	VIM-2 inh 9.9
CCCCS(=O)(=O)N1CCCc2nc(-c3ccc(F)cc3)ccc21	none (no result: VIM-2 inh, IMP-1 inhibitor, PvdQ acylase)
CC(C)CN1C(=O)[C@]2(CC(=O)N(C)C2c2ccccc2)c2cc(-n3cc(C4=CCCCC4)nn3)ccc21 (some centres undefined)	none (no result: VIM-2 inh, IMP-1 inhibitor, PvdQ acylase)
NC(=O)C1CCN(C(=O)COc2ccc3c(c2)oc(=O)c2ccccc23)CC1	VIM-2 inh 12
CN(C)CCSc1nc(-c2ccccc2)nc2c1CCC2	VIM-2 inh 9.8
COc1ccc2nc(Nc3nc(CSc4nnnn4-c4ccccc4)cc(=O)[nH]3)nc(C)c2c1	IMP-1 inhibitor 4.9
Cc1cc(C)n(-c2ccc(C(=O)N3CCN(c4ccccn4)CC3)cc2)n1	PLCg1 inh 10 (no result: VIM-2 inh, IMP-1 inhibitor)
Cc1cccc2c(N)c3c(nc12)CCCC3 (tested in a mixture with another compound)	none
COc1ccc(-c2nc(C(=O)NCCCN3CCOCC3)cc3c2[nH]c2ccccc23)cc1OC	VIM-2 inh 12
O=C(CN1CCC(n2cnc3cc(F)ccc32)CC1)Nc1ccccc1Br	VIM-2 inh 9.8
CC(=O)Nc1ccc(C(=O)CN2CCN(c3ccccc3)CC2)cc1	IMP-1 inhibitor 22
COc1ccccc1N=C(C)C1=C(O)CSC1=O	IMP-1 inhibitor 5.6
CCOC(=O)c1cc2c(=O)n3ccccc3nc2n(CCOC)c1=NC(=O)c1ccncc1	VIM-2 inh 13
O=[N+]([O-])c1cncc2[nH]cnc12	none (no result: VIM-2 inh, IMP-1 inhibitor, PvdQ acylase)
COc1ccc2c(c1OC)C(=O)OC2C1c2c(cc3c(c2OC)OCO3)CCN1C (centres undefined)	none
CCN(CC)CCCNc1nc(-n2nc(C)cc2C)nc2sc3c(c12)CC(C)(C)OC3	none
CCOC(=O)C1(CCc2ccccc2)CCN(C(=O)C(C)n2cncn2)CC1 (centres undefined)	none
COc1cc2c(cc1OC)/C(=C/C(=O)c1ccccc1F)NCC2	none
CCCCN(CC)CCNC(=O)c1cc2c(=O)[nH]c3ccccc3c2n1C	none
O=C(NN1C(=O)C2C(c3ccccc3)C=CC(c3ccccc3)C2C1=O)c1ccccc1 (centres undefined)	IMP-1 inhibitor 34
COc1cc2c(cc1OC)CN(CC(=O)Nc1ccc(F)cc1F)CC2	none
CCCC[n+]1ccn(-c2nc3ccccc3nc2[N-]S(=O)(=O)c2ccccc2)c1	none
O=C(O)c1ccc(CN2C(=O)c3cccc4c([N+](=O)[O-])ccc(c34)C2=O)cc1	none (no result: PLCg1 inh, PLCb3 inh)
Cc1cc(NC(=O)c2cc(F)c(F)cc2Cl)no1	PvdQ acylase 92
CC(C)(C)c1ccc(-c2cn(C[C@H](Cc3ccccc3)n3c(=O)c4ccccc4n3Cc3ccno3)nn2)cc1	none (no result: VIM-2 inh, IMP-1 inhibitor, PvdQ acylase)
N#CC1=C(S)N(c2ccccc2)C(c2ccc(-c3ccc(Cl)c(Cl)c3)o2)NC1=O (centres undefined)	IMP-1 inhibitor 5.2
CC(C)NC(=O)C1(C)CCCN1Cc1csc2ccccc12 (centres undefined)	none (no result: VIM-2 inh, IMP-1 inhibitor, PvdQ acylase)
O=S(=O)(c1ccccc1)N(Cc1nc(-c2ccccc2)no1)C1CCCCC1	PLCg1 inh 15
CCOC(=O)c1cnc2c(C)c(C)ccc2c1NCCN1CCOCC1	VIM-2 inh 8.6
CCc1[nH]nc2c1C1(CCN(C(=O)OCc3ccccc3)CC1)C(C#N)=C(N)O2	VIM-2 inh 11
COC(=O)c1ccc(NC(=O)Cn2nc(C(=O)Nc3ccc(C)cc3)ccc2=O)cc1	IMP-1 inhibitor 11
O=C(c1ccc(F)cc1F)N(Cc1ccccn1)CC1CCCO1 (centres undefined)	none (no result: VIM-2 inh, IMP-1 inhibitor, PvdQ acylase)
CNC(=O)Cn1c(C)cc(=O)c2cccc(C)c21	none (no result: PvdQ acylase)
CCN(C[C@H]1[C@@H](c2ccc(C3=CCCC3)cc2)[C@H](CO)N1c1nc(C)c(C)s1)S(=O)(=O)c1ccccc1[N+](=O)[O-]	none (no result: VIM-2 inh, IMP-1 inhibitor, PvdQ acylase)
CC(C)(C)NCC(O)CON=C1c2ccccc2-c2ccccc21 (centres undefined)	VIM-2 inh 7.8
O=C(Cn1cccc1C(=O)c1ccccc1)NCc1ccc(Cl)cc1	none
Nc1cccc2c1C(=O)N(C(=O)c1cccc(S(=O)(=O)N3CCCCCC3)c1)C2=O	none
CN1CCN(c2nnc(-c3ccc(Cl)cc3)c3ccccc23)CC1	VIM-2 inh 10
CCN1CCN(CC(=O)Nc2cc(S(=O)(=O)N(CC)c3ccccc3)ccc2Cl)CC1	PLCg1 inh 9.5 (no result: VIM-2 inh, IMP-1 inhibitor)
COc1cc(CNCc2ccccn2)ccc1OCc1c(Cl)cccc1Cl	none
COc1ccc(N2C(=O)CC(NCc3cccs3)C2=O)cc1 (centres undefined)	PLCg1 inh 11
CC1(C)O[C@@H]2[C@H](O1)[C@@H](CO)O[C@H]2n1ccc(=O)[nH]c1=O	none (no result: VIM-2 inh, IMP-1 inhibitor)
NC(=O)CNC(=O)c1cccc(Cl)c1	none
N#Cc1ccc(C(=O)Oc2coc(CSc3ncccn3)cc2=O)cc1	none (no result: VIM-2 inh, IMP-1 inhibitor, PvdQ acylase)
O=C(CN1C(=O)S/C(=C/c2cccn2-c2ccc(O)cc2)C1=O)N1CCCC1	VIM-2 inh 9.0
CCCCCCC12C(=Cc3cc(C)ccc31)c1ccccc1C(CC(=O)NCc1ccccc1)N2C(=O)OC (centres undefined)	none (no result: VIM-2 inh, IMP-1 inhibitor, PvdQ acylase)
O=Cc1coc2ccc3ccccc3c2c1=O	IMP-1 inhibitor 36
COc1cc(Br)c(CNc2cc(C)ccc2C)cc1OC	IMP-1 inhibitor 4.7
O=C(Nc1nc(Cc2ccccc2)c(-c2ccccc2)n1Cc1ccccc1)c1ccccc1	none (no result: VIM-2 inh, IMP-1 inhibitor, PvdQ acylase)
COCCn1c(SCC(=O)Nc2ccccc2OC)nc2ccccc2c1=O	none
CCOC(=O)/C(C#N)=C/c1ccc(SC)cc1	PvdQ acylase 45
Cc1ccc2oc(=O)c3cc(C(=O)NCCCN4CCCCCC4)sc3c2c1	VIM-2 inh 9.6
CCC(=O)NC(c1cccs1)c1cc([N+](=O)[O-])c2cccnc2c1OC (centres undefined)	PLCg1 inh 18 (no result: VIM-2 inh, IMP-1 inhibitor, PvdQ acylase)
CCCCN1C(=O)N2Cc3ccc(C)cc3C2CS1(=O)=O (centres undefined)	none (no result: VIM-2 inh, IMP-1 inhibitor, PvdQ acylase)
COc1ccc(S[C@]2(C(=O)N3CCOCC3)CC(=O)N(c3ccc(Cl)cc3)[C@@H]2c2ccc(OC)cc2)cc1	none (no result: VIM-2 inh, IMP-1 inhibitor, PvdQ acylase)
Nc1cc(=O)[nH]c(SCC(=O)N2N=C(c3ccc(Cl)cc3)CC2c2ccco2)n1 (centres undefined)	none
Cc1coc2c(C)c3oc(=O)c(CCC(=O)NCCN4CCOCC4)c(C)c3cc12	VIM-2 inh 8.2
O=C(O)CSc1ncnc2c1sc1nc(-c3ccccc3)c3c(c12)CCC3	IMP-1 inhibitor 9.4
CC(C)Cc1nnc(NS(=O)(=O)Cc2ccccc2)s1	VIM-2 inh 10
CCOC(=O)/C=C(\C)Sc1cc(=O)oc2ccccc12	PvdQ acylase 49
Cc1ccc(Sc2ncccc2[N+](=O)[O-])cc1	none
Cc1ccc2oc(=O)c3cc(C(=O)NCCN4CCN(C)CC4)sc3c2c1	VIM-2 inh 12
Cc1ccc(/C=C(\CCC(=O)O)c2nc3ccccc3s2)cc1[N+](=O)[O-]	VIM-2 inh 8.8
CC(C)N(C(=O)Cn1c(SCC(=O)NC2CC2)nc2ccccc21)C(C)C	none
O=S(=O)(O)c1cc(O)c2c(O)c(N=Nc3cc(Cl)ccc3O)c(S(=O)(=O)O)cc2c1	IMP-1 inhibitor 5.7 (no result: PLCg1 inh, PLCb3 inh)
COc1ccc(-c2c(C)nn3c(Cl)c(C)c(C)nc23)cc1	VIM-2 inh 8.7
